This is an account of results in ChEMBL document CHEMBL4033622, “Synthesis and the interaction of 2-(1H-pyrazol-4-yl)-1H-imidazo[4,5-f][1,10]phenanthrolines with telomeric DNA as lung cancer inhibitors” (Eur J Med Chem, 2017).

For assay [1], the system named is A549. Nature of the assay: Cytotoxicity against human A549 cells assessed as cell growth inhibition at 10 uM after 36 hrs by CCK8 assay. Type of assay: functional, cell-based. On the technique in general: Formazan colour is commonly taken as a measure of viable cells.
The test system of assay [2] is A549. Description: Cytotoxicity against human A549/ATCC cells after 48 hrs by sulforhodamine B assay. In kind it is functional, cell-based. Conditions: A549, 48 h.
The subject of assay [3] is A549. Nature of the assay: Cytotoxicity against human A549 cells after 36 hrs by CCK8 assay. The conditions noted are these: A549, 36 h. Type of assay: functional, cell-based.
In assay [4] the test system is A549. Nature of the assay: Anti-migratory activity against human A549 cells assessed as […] at 0.1 uM after 48 hrs by wound healing assay relative to control. Type of assay: functional. Conditions: A549, 48 h. In short, it runs like this: (§1)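 A549 monolayer seeded at 1 × 10⁵ cells/mL and grown 24 h, then scratched with a pipette tip. Compounds were added and cells kept 48 h in serum-free medium, then photographed. Migration distance was measured against lines fitted to the wound edges, with three points per plate. Inhibition (%) = (1 − D_drug/D_control) × 100. Mean ± SD of three independent experiments in triplicate.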

A short description of assay [5]: Selectivity index, ratio of IC50 for human MRC5 cells to IC50 for human A549 cells. Type of assay: functional.
Assay [6] deals with A549. Nature of the assay: Anti-migratory activity against human A549 cells assessed as […] at 0.2 uM after 48 hrs by wound healing assay relative to control. Type of assay: functional. Conditions: A549, 48 h. The procedure, abridged:
as §1

The species entered for assay [7] is Homo sapiens. Nature of the assay: Binding affinity to human telomeric 26 mutated DNA up to 40 uM after 24 hrs by SYGR gold staining based electrophoretic mobility shift assay. (In general: A gel shift assay detects complexes by their altered migration in electrophoresis.)
The species entered for assay [8] is Homo sapiens. Description: Binding affinity to human telomeric 26 G-quadruplex DNA assessed as change in melting temperature at drug/DNA ratio of 1:10 by UV spectrophotometry (reference value: 39.34 degC).
A further assay concerns MRC5. Description: Cytotoxicity against human MRC5 cells after 36 hrs by CCK8 assay. In kind it is cell-based. Conditions: MRC5, 36 h.
Assay [9] is filed under the species Homo sapiens. Nature of the assay: Binding affinity to human telomeric 26 G-quadruplex DNA up to 20 uM after 24 hrs by SYBR gold staining based electrophoretic mobility shift assay.
Assay [10] is filed under the species Homo sapiens. Nature of the assay: Binding affinity to human telomeric 26 double stranded DNA up to 40 uM after 24 hrs by SYBR gold staining based electrophoretic mobility shift assay.
In assay [11] the test system is A549. Description: Anti-migratory activity against human A549 cells assessed as […] at 0.05 uM after 48 hrs by wound healing assay relative to control. In kind it is functional. The conditions noted are these: A549, 48 h. In short, it runs like this:
as §1

The species entered for assay [12] is Homo sapiens. Description: Binding affinity to human telomeric 26 G-quadruplex DNA after 24 hrs by SYBR gold staining based electrophoretic mobility shift assay.

Active and inactive are the calls of the source. No cut-off for these calls is given here.

As for `Cc1ccc(-c2n[nH]cc2-c2nc3c4cccnc4c4ncccc4c3[nH]2)cc1`, in the assay with A549 [1], the “growth inhibition (GI)” value was “Active”.

Turning to `CN(C)CCCn1cc(-c2nc3c4cccnc4c4ncccc4c3[nH]2)c(-c2ccc(Br)cc2)n1`, the “growth inhibition (GI)” value in the assay with A549 [1] is “Active”.

In the case of `Oc1cn(-c2ccc(Cl)cc2)nc1-c1n[nH]c(=S)n1-c1ccc(F)cc1`, the 50% growth inhibitory concentration (GI50) (in general, the concentration giving 50% growth inhibition) in the assay on A549 [2] is 13.2 µM.

As for `CN(C)CCCn1cc(-c2nc3c4cccnc4c4ncccc4c3[nH]2)c(-c2ccc(Cl)cc2)n1`, the “growth inhibition (GI)” value in the assay with A549 [1] was “Active”.

For the compound `Cc1ccc(-c2nn(C)cc2-c2nc3c4cccnc4c4ncccc4c3[nH]2)cc1`, in the assay with A549 [1], the “growth inhibition (GI)” value was “Active”.

In the case of `Nc1ccc(-n2cc(-c3nc4c5cccnc5c5ncccc5c4[nH]3)c(-c3ccc(Br)cc3)n2)nn1`, the “growth inhibition (GI)” value in the assay on A549 [1] is “Active”.

In the case of `Brc1ccc(-c2nc3c4cccnc4c4ncccc4c3[nH]2)cc1`, the IC50 (in general, the concentration needed to halve the response being measured) was found to be 1.69 µM with A549 [3] and 6.88 µM in the assay on MRC5. For the same compound, in the assay with A549 [4], the inhibition of growth at 0.1 µM worked out at 23.7%. Moreover, the “Ratio IC50” value in [5] came to 4.07. The “growth inhibition (GI)” value in the assay on A549 [1] is “Active”. Also, the inhibition of growth at 0.2 µM with A549 [6] is 56.1%. Besides, the result in the assay filed under Homo sapiens [7], in the assay listed under Homo sapiens [9] and in the assay filed under Homo sapiens [10] was inactive. The ΔTm (commonly the shift of the melting midpoint relative to a reference) in the assay listed under Homo sapiens [8] turned out to be 11 °C. The inhibition of growth at 0.05 µM with A549 [11] was determined as 16.1%.

In the case of `Brc1ccc(-c2nn(Cc3ccccc3)cc2-c2nc3c4cccnc4c4ncccc4c3[nH]2)cc1`, the Activity result in the assay listed under Homo sapiens [12] is “Dose-dependent effect”. In addition, the half-maximal inhibitory concentration (IC50) with A549 [3] was found to be 1.48 µM; in the assay on MRC5, 3.83 µM. The inhibition of growth at 0.1 µM with A549 [4] came out at 78.8%. Also, the “Ratio IC50” value in assay [5] is recorded as 2.58. Moreover, the “growth inhibition (GI)” value in the assay with A549 [1] is “Active”. The inhibition of growth at 0.2 µM in the assay with A549 [6] stood at 98.4%. Besides, the result in the assay listed under Homo sapiens [7] and in the assay filed under Homo sapiens [10] was inactive. Also, the shift in melting temperature (ΔTm) in the assay filed under Homo sapiens [8] came out at 20.5 °C. Also, the outcome in the assay filed under Homo sapiens [9] was Active. Further, in the assay on A549 [11], the inhibition of growth at 0.05 µM is 48.3%.

Take `Cc1ccc(-c2nn(-c3ccc([N+](=O)[O-])cc3[N+](=O)[O-])cc2-c2nc3c4cccnc4c4ncccc4c3[nH]2)cc1`: the “growth inhibition (GI)” value with A549 [1] is “Active”.

For the compound `Cn1cc(-c2nc3c4cccnc4c4ncccc4c3[nH]2)c(-c2ccc(F)cc2)n1`, the “growth inhibition (GI)” value in the assay on A549 [1] is “Active”.

For the compound `Cn1cc(-c2nc3c4cccnc4c4ncccc4c3[nH]2)c(-c2ccc(Br)cc2)n1`, the “growth inhibition (GI)” value with A549 [1] was “Active”.

As to `Clc1ccc(-c2n[nH]cc2-c2nc3c4cccnc4c4ncccc4c3[nH]2)cc1`, in the assay on A549 [1], the “growth inhibition (GI)” value is “Active”.

With `O=[N+]([O-])c1ccc(-n2cc(-c3nc4c5cccnc5c5ncccc5c4[nH]3)c(-c3ccc(Cl)cc3)n2)c([N+](=O)[O-])c1`, in the assay with A549 [1], the “growth inhibition (GI)” value was “Active”.

Take `O=[N+]([O-])c1ccc(-n2cc(-c3nc4c5cccnc5c5ncccc5c4[nH]3)c(-c3ccc(F)cc3)n2)c([N+](=O)[O-])c1`: in the assay with A549 [1], the “growth inhibition (GI)” value was “Active”.

Turning to `O=[N+]([O-])c1ccc(-n2cc(-c3nc4c5cccnc5c5ncccc5c4[nH]3)c(-c3ccc(Br)cc3)n2)c([N+](=O)[O-])c1`, the “growth inhibition (GI)” value with A549 [1] was “Active”.

As to `Cn1cc(-c2nc3c4cccnc4c4ncccc4c3[nH]2)c(-c2ccc(Cl)cc2)n1`, the “growth inhibition (GI)” value with A549 [1] is “Active”.

For `Cc1ccc(-c2nn(Cc3ccccc3)cc2-c2nc3c4cccnc4c4ncccc4c3[nH]2)cc1`, the results for the half-maximal inhibitory concentration (IC50) with A549 [3] and with MRC5 were 2.75 µM and 4.76 µM, respectively. The inhibition of growth at 0.1 µM in the assay with A549 [4] stood at 54.6%. Besides, the “Ratio IC50” value in assay [5] stood at 1.73. For the same compound, in the assay with A549 [1], the “growth inhibition (GI)” value was “Active”. In the assay with A549 [6], the inhibition of growth at 0.2 µM was determined as 85.8%. Further, the ΔTm in the assay filed under Homo sapiens [8] worked out at 16.3 °C. In addition, the result in the assay listed under Homo sapiens [9] was inactive. Besides, the inhibition of growth at 0.05 µM in the assay with A549 [11] came out at 16.3%.

In the case of `Cc1ccc(-c2nn(CCCN(C)C)cc2-c2nc3c4cccnc4c4ncccc4c3[nH]2)cc1`, the “growth inhibition (GI)” value with A549 [1] is “Active”.

With `Brc1ccc(-c2n[nH]cc2-c2nc3c4cccnc4c4ncccc4c3[nH]2)cc1`, the “growth inhibition (GI)” value in the assay on A549 [1] is “Active”.

Turning to `Fc1ccc(-c2n[nH]cc2-c2nc3c4cccnc4c4ncccc4c3[nH]2)cc1`, the “growth inhibition (GI)” value in the assay on A549 [1] was “Active”.

Take `Clc1ccc(-c2nn(Cc3ccccc3)cc2-c2nc3c4cccnc4c4ncccc4c3[nH]2)cc1`: the half-maximal inhibitory concentration (IC50) in the assay with A549 [3] worked out at 2.08 µM; in the assay on MRC5, 4.17 µM. In addition, in the assay with A549 [4], the inhibition of growth at 0.1 µM worked out at 54.2%. In addition, in assay [5], the “Ratio IC50” value amounted to 2. In the assay with A549 [1], the “growth inhibition (GI)” value was “Active”. Also, the inhibition of growth at 0.2 µM with A549 [6] was 94.4%. In the assay filed under Homo sapiens [8], the ΔTm is 13.5 °C. In addition, in the assay listed under Homo sapiens [9], the result was inactive. In addition, the inhibition of growth at 0.05 µM with A549 [11] was determined as 24.7%.

In the case of `Fc1ccc(-c2nn(Cc3ccccc3)cc2-c2nc3c4cccnc4c4ncccc4c3[nH]2)cc1`, the IC50 with A549 [3] worked out at 1.78 µM; with MRC5 it was 3.8 µM. Also, the inhibition of growth at 0.1 µM with A549 [4] came out at 86.6%. For the same compound, the “Ratio IC50” value in [5] is 2.13. For the same compound, in the assay on A549 [1], the “growth inhibition (GI)” value is “Active”. The inhibition of growth at 0.2 µM in the assay on A549 [6] came out at 93.3%. The shift in melting temperature (ΔTm) in the assay listed under Homo sapiens [8] turned out to be 12.4 °C. Moreover, the result in the assay filed under Homo sapiens [9] was inactive. Besides, the inhibition of growth at 0.05 µM with A549 [11] was determined as 34.5%.

`CN(C)CCCn1cc(-c2nc3c4cccnc4c4ncccc4c3[nH]2)c(-c2ccc(F)cc2)n1`: in the assay on A549 [1], the “growth inhibition (GI)” value is “Active”.
